Results on 15 molecules are retold here after PMC8273112 (ACS Infectious Diseases, 2021).

The term IC50 denotes the concentration needed to halve the response being measured. Usually CLint scaled stands for the capacity of the preparation to metabolise the compound, expressed as a volume cleared per time. Higher therefore signals rapid turnover. The term half-life denotes the time in which the quantity being followed falls by half.

The test system of data set [1] is Plasmodium falciparum strain Dd2. Put plainly: SYBR Green growth inhibition assay, P. falciparum Dd2. The format is cell-based.
The test system of data set [2] is Plasmodium falciparum strain D6. The data set is described as follows: SYBR Green growth inhibition assay, P. falciparum D6. The format is cell-based. Particulars: read-out: IC50 D6.
Data set [3] relates to P. falciparum strain Tm90–C2B. The data set is described as follows: SYBR Green growth inhibition assay, P. falciparum Tm90-C2B. The class given is cell-based, Plasmodium falciparum. Particulars: read-out: IC50 Tm90–C2B. Put shortly: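 Human erythrocytes (≤28 days old), 2% hematocrit, asynchronous culture at 0.2% initial parasitemia, in RPMI-1640 with HEPES, hypoxanthine, glucose, glutamine and Albumax II. 2-fold serial dilution starting at 20 μM, quadruplicate. Incubated 72 h at 37 °C under 5% O2/5% CO2/90% N2. SYBR Green I dye-detergent added for at least 1 h in the dark; fluorescence read at 497/520 nm, normalized to untreated wells, plotted against log concentration.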

Data set [4] relates to HepG2 cells. The data set is described as follows: HepG2 cytotoxicity assay. The class given is cell-based, human. The conditions noted are these: read-out: IC50 cytotoxicity, 24 h drug, 24 h recovery.
The subject of data set [5] is P. falciparum A6 (SB1-A6). The data set is described as follows: SYBR Green growth inhibition assay, P. falciparum A6. The format is cell-based, Plasmodium falciparum. Particulars: read-out: IC50 A6, 72 h. In a few lines: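 Asynchronous parasites grown in human erythrocytes in RPMI-1640 with HEPES, hypoxanthine and Albumax II under 5% O2/5% CO2/90% N2 at 37 °C. Test compound in 2-fold serial dilution from 20 μM, run in quadruplicate, at 2% hematocrit and 0.2% starting parasitemia for 72 h. SYBR Green I lysis dye added for ≥1 h in the dark. Fluorescence read at 497/520 nm, normalized to untreated wells and plotted against log concentration.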

In data set [6] the test system is P. falciparum. The conditions noted are these: cited from earlier work.
Data set [7] deals with Leishmania donovani. Particulars: read-out: in vitro IC50 Leishmania donovani; cited from earlier work.
The nature of data set [8]: Murine microsomal stability. The format is in vitro ADME. The conditions noted are these: for CLint scaled at 1 μM / half-life at 1 μM: mouse, pooled murine liver microsomes; for CLint scaled at 1 μM: pH 7.4; for half-life at 1 μM: pH 7.4, murine microsomal stability, t1/2, 1 μM. Background: Liver microsomes are a subcellular fraction often used to study metabolism.
For data set [9], the system named is Plasmodium yoelii. Put plainly: Modified 4-day Peters test, murine malaria. The class given is in vivo, Plasmodium yoelii in mice. Particulars: for P. yoelii ED50 / P. yoelii ED90: oral gavage days 1–4, parasitemia day 5, mice; for P. yoelii NRD (nonrecrudescence dose, cure dose): oral gavage up to 25 mg/kg/day, no parasites at day 30.
Data set [10] can be described thus: HepG2 cytotoxicity assay. The format is cell-based, human. Particulars: human, HepG2 cells.
Data set [11] relates to Plasmodium yoelii. The conditions noted are these: at any dose level; no reference given; cited from earlier work.
The test system of data set [12] is Babesia microti. The conditions noted are these: oral; cited from earlier work.
Data set [13] has as its system P. berghei. Particulars: cited from earlier work.
The subject of data set [14] is Toxoplasma gondii. Particulars: cited from earlier work.
The conditions of data set [15]: cited from earlier work.
Where [16] appears, read: read-out: IC50 Dd2, multidrug-resistant P. falciparum strain Dd2, 72 h.
Setting [17] is: P. falciparum pan-sensitive strain D6, 72 h, average of two to four determinations.
Where [18] appears, read: multidrug-resistant clinical isolate also resistant to atovaquone, 72 h.
Where [19] appears, read: in-house derived mutant line resistant to respiratory antagonists.
[20] abbreviates: Plasmodium falciparum, DD2, 72 h, read-out: IC50 Dd2.
[21] abbreviates: Plasmodium falciparum, D6, 72 h.
Where [22] appears, read: Plasmodium falciparum, TM90, 72 h.
[23] abbreviates: 0.5 mg/mL protein, 37 °C, 1 h, NADPH.

Counter-ions that a name gives are not always drawn. Like-named read-outs stand apart in the source and are kept apart here. Some results are limits rather than exact numbers.

Regarding “2,2′-Bis[(4-carbonamidophenyl)methylene]carbonimidic Dihydrazide Hydrochloride [Compound 30]”, the IC50 was 405 nM in [1] (setting [16]); 527 nM in data set [2] (setting [17]); 727 nM in data set [3] (setting [18]); 42000 nM in [4]; 516 nM in data set [5] (setting [19]).
Take `Cl.Cl.Cl.N=C(N)c1cccc(/C=N/N=C(\N)N/N=C/c2cccc(C(=N)N)c2)c1` [CGP 40215A]: the “IC50 value against P. falciparum in vitro” value in data set [6] was “low micromolar”. In addition, in [7], the 50% inhibitory concentration (IC50) is 18000 nM.
Regarding `Cl.N#Cc1cccc(/C=N/NC(=N)N/N=C/c2cccc(C#N)c2)c1` [Compound 21, 2,2′-Bis[(3-cyanophenyl)methylene]carbonimidic Dihydrazide Hydrochloride], the half-inhibitory concentration (IC50) in data set [1] (Plasmodium falciparum, DD2, 48 h, read-out: IC50 Dd2, 48 h) is 31 nM; in [1] (setting [20]) it was 20 nM; in [1] (Plasmodium falciparum, DD2, 72 h, read-out: IC50 Dd2, 72 h) it was 21 nM; in data set [1] (Plasmodium falciparum, DD2, 96 h, read-out: IC50 Dd2, 96 h) it was 22 nM; in data set [2] (setting [21]) it was 7 nM; in data set [3] (setting [22]), 31 nM. For the same molecule, the IC50 in data set [5] (Plasmodium falciparum) is 24 nM. The CLint scaled at 1 μM in [8] is 93.8 mL/min/kg. In addition, the half-life at 1 μM in data set [8] (setting [23]) was 0.97 h. Moreover, the “P. yoelii ED50” value in data set [9] is listed as 7.1 mg/kg/day. Further, the “P. yoelii ED90” value in [9] is listed as 9.4 mg/kg/day. In addition, the “P. yoelii NRD (nonrecrudescence dose, cure dose)” value (from here on “P. yoelii NRD”) in [9] is recorded as >25 mg/kg/day.
For `Cl.N#Cc1ccc(C=NNC(=N)NN=Cc2ccc(C#N)cc2)cc1` [Compound 22, 2,2′-Bis[(4-cyanophenyl)methylene]carbonimidic Dihydrazide Hydrochloride], the IC50 turned out to be 166 nM in data set [1] (setting [20]), 58 nM in data set [2] (setting [21]), 312 nM in [3] (setting [22]) and 76 nM in [5] (Plasmodium falciparum). Further, the IC50 at 24 h in data set [10] was > 200000 nM. For the same molecule, the “P. yoelii ED50” value in data set [9] is 2.7 mg/kg/day. Also, the “P. yoelii ED90” value in data set [9] amounted to 7.7 mg/kg/day. For the same molecule, the “P. yoelii NRD” value in data set [9] is >25 mg/kg/day.
For `N=C(NN=Cc1ccc(O)cc1)NN=Cc1ccc(O)cc1` [Compound 25, 2,2′-Bis[(4-phenol)methylene]carbonimidic Dihydrazide Hydrochloride], the IC50 amounted to 240 nM in [1] (setting [16]); 143 nM in data set [2] (setting [17]); 286 nM in data set [3] (setting [18]); 39000 nM in [4]; 278 nM in data set [5] (setting [19]).
`N=C(NN=Cc1ccc(-c2ccccc2)cc1)NN=Cc1ccc(-c2ccccc2)cc1` [Compound 26, 2,2′-Bis[(4-diphenyl)methylene]carbonimidic Dihydrazide Hydrochloride]: the half-inhibitory concentration (IC50) in data set [1] (setting [16]) was 87 nM; in data set [2] (setting [17]), 15 nM; in data set [3] (setting [18]), 71 nM; in [4], > 200000 nM; in [5] (setting [19]), 33 nM.
As for `N=C(NN=Cc1ccc([N+](=O)[O-])cc1)NN=Cc1ccc([N+](=O)[O-])cc1` [Compound 27, 2,2′-Bis[(4-nitrophenyl)methylene]carbonimidic Dihydrazide Hydrochloride], the IC50 in data set [1] (setting [20]) was 198 nM; in data set [2] (setting [21]), 96 nM; in data set [3] (setting [22]), 247 nM; in data set [5] (Plasmodium falciparum), 85 nM. Moreover, the concentration for half-maximal inhibition (IC50) at 24 h in [10] is > 200000 nM.
Turning to `N=C(NN=Cc1ccc(C(=O)O)cc1)NN=Cc1ccc(C(=O)O)cc1` [Compound 29, 2,2′-Bis[(phenyl-4-carbonate)methylene]carbonimidic Dihydrazide Hydrochloride], the concentration for half-maximal inhibition (IC50) in data set [1] (setting [16]) is > 5000 nM; in [2] (setting [17]), > 5000 nM; in data set [3] (setting [18]) it was > 5000 nM; in [4] it was > 200000 nM; in data set [5] (setting [19]) it was > 5000 nM.
Consider `N=C(NN=Cc1ccc(S(N)(=O)=O)cc1)NN=Cc1ccc(S(N)(=O)=O)cc1` [Compound 31, 2,2′-Bis[(4-sulphonamidophenyl)methylene]carbonimidic Dihydrazide Hydrochloride], for which the IC50 was > 5000 nM in [1] (setting [16]); > 5000 nM in [2] (setting [17]); > 5000 nM in data set [3] (setting [18]); > 200000 nM in data set [4]; > 5000 nM in data set [5] (setting [19]).
On to `N=C(NN=Cc1cccc(-n2cnnn2)c1)NN=Cc1cccc(-n2cnnn2)c1` [Compound 34, 2,2′-Bis[(3-tetrazole-1-phenyl)methylene]carbonimidic Dihydrazide Hydrochloride], for which the IC50 is > 5000 nM in data set [1] (setting [16]); 1640 nM in data set [2] (setting [17]); > 5000 nM in [3] (setting [18]); 107000 nM in data set [4]; 4790 nM in data set [5] (setting [19]).
As to `N=C(NN=Cc1ccc(-n2cnnn2)cc1)NN=Cc1ccc(-n2cnnn2)cc1` [Compound 35, 2,2′-Bis[(4-tetrazole-1-phenyl)methylene]carbonimidic Dihydrazide Hydrochloride], the IC50 in [1] (setting [16]) is > 5000 nM; in data set [2] (setting [17]), 838 nM; in [3] (setting [18]), > 5000 nM; in data set [4], > 200000 nM; in data set [5] (setting [19]) it was > 5000 nM.
On to `N=C(NN=Cc1ccc2c(c1)OC(F)(F)O2)NN=Cc1ccc2c(c1)OC(F)(F)O2` [Compound 36, 2,2′-Bis{[4-(2,2-difluoro-2,3-dioxazolo)]phenyl}methylene]carbonimidic Dihydrazide Hydrochloride], for which the IC50 was 800 nM in data set [1] (setting [16]); 250 nM in [2] (setting [17]); 905 nM in [3] (setting [18]); > 200000 nM in data set [4]; 235 nM in [5] (setting [19]).
As for `O=C1C(O)=C([C@H]2CC[C@H](c3ccc(Cl)cc3)CC2)C(=O)c2ccccc21` [atovaquone, reference compound], the IC50 was < 1 nM in [1] (setting [20]), < 1 nM in [2] (setting [21]), > 5000 nM in data set [3] (setting [22]) and > 5000 nM in data set [5] (Plasmodium falciparum). The molecule also returned an IC50 at 24 h in data set [10] of 72000 nM.
Take `CCN(CC)CCCC(C)Nc1ccnc2cc(Cl)ccc12` (centres unmarked) [chloroquine, reference compound]: the IC50 in data set [1] (setting [20]) was 70 nM; in data set [3] (setting [22]), 297 nM; in [5] (Plasmodium falciparum), 16 nM. For the same molecule, the “cure in P. yoelii model” value in data set [11] is recorded as “not curative”. Moreover, the IC50 at 24 h in data set [10] amounted to 181000 nM.
Consider `Cl.N=C(NN=Cc1ccc(Cl)cc1)NN=Cc1ccc(Cl)cc1` [robenidine, 1,3-Bis(p-chlorobenzylideneamino)guanidine hydrochloride, reference compound], for which the IC50 in data set [1] (setting [20]) came out at 814 nM; in data set [2] (setting [21]), 324 nM; in data set [3] (setting [22]), 1320 nM; in data set [5] (Plasmodium falciparum), 410 nM. Also, in data set [12], the “murine in vivo nonrecrudescence dose Babesia microti” value is on record as 100 mg/kg/day. In addition, the “murine microsomal stability, t1/2” value in [8] (1 μM, 0.5 mg/mL protein, 37 °C, 1 h, NADPH) came out at 2.6442 h. This molecule showed a CLint scaled at 1 μM in data set [8] of 34.4 mL/min/kg. Moreover, the half-life at 1 μM in data set [8] (setting [23]) was > 2.5 h. Moreover, in data set [13], the “activity in vivo against P. berghei” value is “moderate activity”. In addition, in data set [14], the “in vitro IC50 Toxoplasma gondii” value was 0.03 µg/mL. Moreover, in [10], it took 30000 nM to reach half-maximal inhibition (IC50 at 24 h). Further, the absorption result in [15] was “poorly absorbed”. Also, in data set [9], the “P. yoelii ED50” value is 1.6 mg/kg/day. Also, in data set [9], the “P. yoelii ED90” value turned out to be 4.9 mg/kg/day. Also, the “P. yoelii NRD” value in data set [9] is reported as >25 mg/kg/day.
